Compound activity: PubChem, Broad Institute
GSK3 alpha inh = inhibitors of human GSK-3 alpha kinase; P49840; ADP-Glo luminescence, 60 min; inhibition, % at 10 µM; actives 0.1% (n = 320,000);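 active means more than half of replicates show inhibition above 20%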;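 further: GST-tagged GSK-3 alpha with peptide substrate and 25 µM ATP; 0% = DMSO neutral wells and 100% = GW8510 positive control wells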
HIV Env fusion = blocks HIV Env-driven cell-cell fusion. AID 651610. inhibition, % at 12.3 µM. actives 1.1% (n = 360,000). HeLa-JRFL Env/CEM21 cell fusion, luciferase;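 active means mean replicate inhibition score of at least 50 and every replicate individually at or above 50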;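 further: 0% = plate neutral controls and 100% = maraviroc near 300 nM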
INS-1E GSIS act = primary screen for activators of insulin secretion dependent on glucose, INS-1E cells, GLuc reporter luminescence; actives 0.61% (n = 370,000); INS-1E GLuc reporter insulin secretion, 2-3 h; activation, % at 16.6 µM; AID 743287;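 active means lowest replicate activation of at least 40%, so every replicate reaches that level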;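 further: 0% = median of neutral control wells and 100% = median of IBMX positive control wells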
CDK5 p35 inh = CDK5/p35 (human) kinase inhibition; inhibition, % at 10 µM; AID 488839; Q00535+Q15078; Recombinant CDK5/p35, ADP-Glo luminescence, 60 min; actives 0.01% (n = 330,000);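 active means highest replicate inhibition of at least 50% and at least 75% of replicates reaching 50%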;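 further: plate controls were DMSO neutral control for no effect and GW8510 at 10 µM for full effect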
GSK3B inh = human GSK3beta kinase inhibition; GST-GSK3beta kinase, ADP-Glo luminescence, 60 min; active compounds read low; activity score (negative = inhibition), % at 10 µM; actives 0.038% (n = 300,000); AID 2097;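 active means more than half of replicate wells score below -50%, meaning over 50% inhibition versus plate controls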;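 further: 0% = median DMSO wells and -100% = median GW8510 positive control wells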
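Test system: GST-fused GSK3beta enzyme, cell-free | Quantity: 1.6 ng GST-GSK3beta enzyme per well | Reagent: 25 µM ATP with peptide substrate | Schedule: 60 min enzyme reaction, room temperature | Signal: Luminescent ADP-Glo measurement of ADP formed | Read-out basis: Score relative to plate controls | Control set: DMSO and 20 µM GW8510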
STK33 inh = human STK33 kinase inhibition; purified STK33, MBP phosphorylation, ADP-Glo luminescence; inhibition, % at 10 µM; actives 0.073% (n = 320,000);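 active means inhibition at or above 25%, using the most active replicate where run in duplicate; inactive means inhibition below 25%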
Target sequence (Q9BYT3 whole entry, looked up): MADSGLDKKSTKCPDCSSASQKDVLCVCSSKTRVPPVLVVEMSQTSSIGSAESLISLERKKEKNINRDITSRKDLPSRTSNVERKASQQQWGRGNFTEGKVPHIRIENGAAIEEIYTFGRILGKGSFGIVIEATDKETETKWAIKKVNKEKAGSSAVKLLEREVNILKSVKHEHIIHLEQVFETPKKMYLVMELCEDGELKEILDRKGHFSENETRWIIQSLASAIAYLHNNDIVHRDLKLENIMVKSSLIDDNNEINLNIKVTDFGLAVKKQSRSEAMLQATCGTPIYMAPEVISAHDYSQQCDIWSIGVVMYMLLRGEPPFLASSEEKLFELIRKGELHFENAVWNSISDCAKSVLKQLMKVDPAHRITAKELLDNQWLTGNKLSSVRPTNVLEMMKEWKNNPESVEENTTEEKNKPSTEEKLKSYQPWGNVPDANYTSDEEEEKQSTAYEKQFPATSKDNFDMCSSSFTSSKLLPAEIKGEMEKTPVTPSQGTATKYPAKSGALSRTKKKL
An asterisk follows results filed as active; nt = not tested or not shown; [ ] = remark or other dose. Sampled rows, rich in hits. Any-hit rate of the full collection: about 1.4%.

SMILES | GSK3 alpha inh | HIV Env fusion | INS-1E GSIS act | CDK5 p35 inh | GSK3B inh | STK33 inh
CCOC(=O)[C@]12Cc3c(cc(OC)c(OC)c3OC)[C@H]1N(C1CCCCC1)C(=O)c1cc(OC)ccc12 | nt | 1.7 | 178.0* | nt | nt | nt
CCN1C(=O)[C@@H]2[C@@H](c3ccc(-c4ccc(Cl)c(Cl)c4)cc3)N3CCCC[C@@]3(C(=O)OC)[C@@H]2C1=O | -1.7 | 63.3* | nt | 1.3 | -7.0 | -1.1
CO[C@@H]1CN(C)C(=O)c2cc(NS(C)(=O)=O)ccc2OC[C@@H](C)N(CC2CCOCC2)C[C@H]1C | nt | 3.9[16.7 µM] | -1.3 | nt | nt | nt
CC1CCCN(S(=O)(=O)c2ccc(NC(=O)CNC3CCCC3)cc2)C1 (configuration not stated) | -0.5 | 7.0 | 11.5 | -9.3 | -0.4 | 0.3
COc1ccc(CCC(C)NCc2cc(OC)cc(OC)c2)cc1 (configuration not stated) | 1.5 | 71.1* | -6.2 | -0.8 | 0.3 | -2.9
O=C(Cc1cccnc1)N1CC2(C1)[C@@H](c1ccccc1)[C@@H](CO)N2C(=O)C1CCCC1 | nt | -21.2[16.7 µM] | -20.7 | nt | nt | nt
CCCC#Cc1ccc2c(c1)O[C@H](CN(C)Cc1ccc3c(c1)OCO3)[C@H](C)CN([C@H](C)CO)S2(=O)=O | nt | 55.7*[16.7 µM] | -19.2 | nt | nt | nt
CC(NC(=O)C12CC3CC(C)(CC(C)(C3)C1)C2)c1ccncc1 (configuration not stated) | -1.9 | 64.8* | -0.7 | -0.5 | 0.1 | -2.3
C[C@@H]1CN([C@@H](C)CO)C(=O)c2cccc(NC(=O)Nc3cccc4ccccc34)c2O[C@H]1CN(C)S(=O)(=O)c1cn(C)cn1 | nt | nt | 10.3 | nt | nt | nt
N#CCOc1nc(N2CCOCC2)nc(N2CCOCC2)n1 | -2.8 | -18.2 | nt | 1.7 | -0.3 | -1.2
Cc1cccc(C(C)C)c1NC(=O)c1ccc(CN(c2ccccc2)S(=O)(=O)c2ccccc2)cc1 | 1.1 | 59.9* | -21.7 | -1.3 | 1.5 | -0.8
O=C1CN(C(=O)c2c(F)cccc2F)C(c2ccccc2)c2cc(Br)ccc2N1 (configuration not stated) | 4.0 | 46.6 | -6.0 | 0.1 | 0.5 | -0.4
CN(Cc1ccccc1)c1ncnc2[nH]ncc12 | nt | nt | 40.2* | 0.3 | nt | nt
CCN(C[C@H]1N[C@@](CC)(C(=O)OC)[C@H]2C(=O)N(Cc3ccccc3)C(=O)[C@@H]12)C(=O)c1ccc(F)cc1 | -0.1 | 55.7* | -13.5 | 0.3 | nt | 0.8
O=C(CSc1ccc(-c2ccco2)nn1)NC1CCCCC1 | -1.2 | -12.3 | 1.4 | -1.5 | -8.3 | -1.4
O=C(O)C1(P(=O)(c2ccc(Cl)cc2)c2ccc(Cl)cc2)CCCC1 | -2.3 | 1.4 | 4.6 | 1.9 | 2.3 | -0.7
COc1ccc(CCn2ccc(O)c(Cc3c(F)cccc3Cl)c2=O)cc1OC | -0.6 | 22.7 | 42.7* | 1.2 | 1.2 | -0.6
Cc1ccc(F)cc1S(=O)(=O)N[C@@H]1CCN(Cc2cccc3[nH]ccc23)C1 | nt | 1.2[16.7 µM] | nt | nt | nt | nt
COc1ccc2c(c1)-c1c(ssc1=S)C(C)(C)N2 | 1.3 | 61.7* | nt | 2.0 | -59.9* | 1.5
COc1ccc(C(=O)N(Cc2ccccc2)Cc2cc3cc4c(cc3[nH]c2=O)OCCO4)cc1 | 0.6 | 59.1* | nt | -0.2 | -1.6 | 0.1
CS(=O)(=O)c1ccc(Cl)c(NC(=O)COC(=O)Cc2c[nH]c3ccccc23)c1 | -2.5 | nt | 51.6* | -0.4 | -4.9 | -0.4
CCOC(=O)c1ccc(NC(=O)O[C@H]2[C@H](OC(=O)Nc3ccccc3)[C@@H](OC(=O)Nc3ccccc3)[C@@H](OC)O[C@@H]2CO)cc1 | nt | -96.3[16.7 µM] | nt | nt | nt | nt
Cc1cccc(C)c1Oc1nc(-c2ccccc2)ncc1S(=O)(=O)c1ccccc1 | 0.8 | nt | nt | 1.4 | 0.7 | -1.3
CO[C@H]1CN(C)C(=O)c2ccc(NS(=O)(=O)c3ccccc3F)cc2OC[C@@H](C)NC[C@H]1C | nt | 0.6[16.7 µM] | 33.9 | nt | nt | nt
Cc1ccc(-c2csc(NC(=O)c3cccc(S(=O)(=O)N4CCN(C)CC4)c3)n2)cc1 | -3.0 | 25.0 | nt | -1.8 | -4.9 | -2.5
